Screens deposited in PubChem by several laboratories.
HIV Rev-RRE inh = disrupts HIV-1 Rev binding to RRE RNA | 97,000 tested, 0.79% active | Rev peptide-RRE RNA binding, FRET | inhibition, % at 8 µM | P05866;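 active = inhibition above the screen-wide mean plus 3 SD, cut at about 35% in these data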;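 also: 0% = median DMSO wells and 100% = median Neomycin B control wells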
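Probe or stimulus: fluorescein-Rev peptide as binding partner; assay system: Cy5-tagged RRE RNA duplex with fluorescein-tagged Rev peptide; timing: 5 min compound–RNA preincubation, then 15 min with peptide, 25 °C; medium: HEPES pH 7.5 buffer with KCl, MgCl2, NaCl and EDTA; signal: fluorescein-to-Cy5 FRET, 480 nm excitation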
Pyk2 oligo antag = antagonists of human Pyk2 oligomerization | AID 1347419 | 99,000 tested, 0.83% active | Q293 cells, Pyk2 FERM NanoBiT luminescence; stronger effect = lower value | Q14289 | z-score (the deposit names both 25 µM and 10 µM);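 active = Z-score of -3 or lower, scaled per plate to the spread of control and sample wells; inactive = z-score above -3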;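 also: negative z-score means lost luminescence so less FERM oligomerization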
PTPN22 inh 2 = inhibitors of human LYP (PTPN22) phosphatase; inhibition, % at 2 µM; 96,000 tested, 0.21% active; Q9Y2R2; recombinant LYP catalytic domain, DiFMUP fluorescence;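 active = inhibition at 2 µM at or above a set limit, the screen mean plus 3 SD, cut at about 24% in these data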;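 also: 0% = DMSO with enzyme and 100% = enzyme fully blocked by orthovanadate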
LYP act = increases human PTPN22 phosphatase activity. Q9Y2R2. recombinant LYP, DiFMUP fluorescence; 0 = plate median, 100 = signal doubled. activation, % at 2 µM. 96,000 tested, 0.11% active;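 active = activation at 2 µM above a set limit, the mean plus 5 SD, cut at about 37% in these data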
* = called active by the depositor; nt = no result given; [ ] = dose if it differs, or a comment. Compounds with a hit are over-represented: about 1.8% of the library has one in this group of screens.

SMILES	HIV Rev-RRE inh	Pyk2 oligo antag	PTPN22 inh 2	LYP act
N#Cc1c2c(c(NCc3ccco3)n3c1nc1ccccc13)CCC2	20	1.1	-8	4
COc1c(S(=O)(=O)N2CCCCC2)ccc2c(S(=O)(=O)N3CCCCC3)cccc12	15	-3.5*	7	-8
COc1cc(NS(=O)(=O)c2ccc(Br)cc2)c(OC)cc1NC(=O)c1ccco1	11	-1.1	-2	1
Cc1cc(-c2ccco2)n2c(nc3ccccc32)c1C#N	47*	-0.4	4	-3
N#CC1=C(SCC(=O)NC2CC2)NC(=O)C(C#N)C12CCCCC2 (configuration not stated)	-4	-0.19	-9	9
O=C(NNc1ccc([N+](=O)[O-])cc1)C12CC3CC(CC(C3)C1)C2	-2	0.22	14	-9
Cc1ccc(C2NC(=O)c3c(sc4c3CCN(C)C4)N2)s1 (configuration not stated)	75*	-0.95	-9	5
Cc1nc2c(c(=O)n1CCC1=CCCCC1)c1nc3ccccc3nc1n2/N=C/c1ccccc1	2	-0.81	39*	-39
O=C(c1ccc(Cl)cc1)N1CCN(c2ccc([N+](=O)[O-])c(NCc3cccnc3)c2)CC1	7	-3.3*	10	-5
COc1cccc(-c2nn(-c3ccccc3)cc2C(=O)Nc2nccs2)c1	2	-3.6*	-7	1
N#CC1=C(N)SC(N)=C(C#N)C1c1cccc(O)c1	74*	-0.53	-14	11
Cc1ccc2[nH]c3c(c2c1)CN(C(=O)CN1CC(C)OC(C)C1)CC3 (configuration not stated)	61*	-0.53	13	-12
CC(C)N1CCc2c(sc(N)c2C#N)C1	nt	-0.02	nt	nt
COc1cc([N+](=O)[O-])ccc1N/C=C/C(=O)c1cccs1	77*	0.29	7	-4
CC(C(=O)O)N1C(=O)/C(=C/C=C/c2ccco2)SC1=S (configuration not stated)	-167	-0.65	25*	-24
CCN(CC)c1ncn(Cc2c(Cl)cccc2Cl)c2ncnc1-2	2	-1.1	2	-5
COc1ccccc1C(=O)OCc1c(F)cccc1Cl	5	-0.96	4	-1
COc1ccc(C2NC3=C(CCC3)C3(C#N)C4(N=C(N)C23C#N)OCCO4)cc1 (configuration not stated)	11	0.11	-2	1
CNc1ccc(Br)cc(C(=O)/C=C/c2cc(OC)ccc2OC)c1=O	55*	0.28	8	-9
COc1ccc(Oc2nc3ccccc3n(C)c2=O)cc1	2	0.07	-12	9
COc1ccc(C2C(C#N)=C(N)OC3=C2C(=O)CC(C)(C)C3)c([N+](=O)[O-])c1OC (configuration not stated)	4	1.7	1	2
O=[N+]([O-])c1ccc(N2CCN(S(=O)(=O)c3ccccc3)CC2)cc1NCc1cccnc1	6	-3.7*	7	-1
CCOC(=O)COc1c(OC)cc(Cl)cc1C1NC(=O)NC(C)=C1C(C)=O (configuration not stated)	-1	-0.71	0	-1
CCCc1cc(-c2nc(N)ncc2-c2ccc3c(c2)OCCCO3)c(O)cc1OC	24	-3.1*	9	-10
CCOC(=O)c1sc2nc(CC(=O)OC)nc(NCc3ccco3)c2c1C	39*	-0.44	0	3
SMILES	HIV Rev-RRE inh	Pyk2 oligo antag	PTPN22 inh 2	LYP act
O=C(c1cccs1)N1CCn2c1nc1ccccc12	4	-0.41	-8	8
CCSc1nnc(NC(=O)c2cccs2)s1	nt	-0.24	nt	nt
C=CCn1c(SC(C)CC)nc(O)cc1=O (configuration not stated)	3	-4.5*	-10	9
CCN(CC)c1ccc(NC(=O)COC(=O)c2ccc3ccccc3n2)cc1	1	0.34	11	-8
COc1cccc(C(c2nnnn2CCc2ccccc2)N2CCN(c3ccccc3)CC2)c1OC (configuration not stated)	-1	-3.3*	-4	2
COc1ccc(C2c3c(-c4cc(Cl)c(C)cc4O)n[nH]c3C(=O)N2Cc2cccnc2)cc1OC (configuration not stated)	6	-3.9*	-6	5
CCCCCCCOc1ccc(OC(=O)c2cccnc2)cc1	-3	-1	4	-1
CC1=NN(c2ccc(C(=O)OC(C)C)cc2)C(=O)/C1=C\C=C\c1ccco1	-1	-0.77	6	-10
COc1ccccc1C(CC(N)=O)c1ccco1 (configuration not stated)	6	-0.08	-16	13
CCOc1ccc2nc(NC(=O)CN3CCC(n4nnc5cc(F)ccc54)CC3)sc2c1	9	-3.3*	5	-5
Cc1[nH]c2ccccc2c1C1C(c2ccccc2)=NN=C(C(C)C)N1O (configuration not stated)	2	-3.6*	6	0
Cc1cccc2cc3c(N)c(C(=O)Nc4ccc(N5CCOCC5)cc4)sc3nc12	7	-3.4*	-2	6
O=C(N/N=C/c1ccc2ccccc2c1)c1ccc(COc2ccc3c(c2)CCC3)o1	5	0.74	33*	-31
COc1ccc(-n2c(NC(=O)c3ccco3)c(C#N)c3nc4ccccc4nc32)cc1	37*	0.12	-1	1
Cc1ccc2[nH]c3c(c2c1)CN(C(=O)CN1CCN(c2ccccn2)CC1)CC3	nt	-0.08	nt	nt
CCCC1=C(C(=O)OCC)C(c2cc(Cl)cc(OC)c2OCC(=O)OCC)NC(=O)N1 (configuration not stated)	-3	-3.1*	-15	13
C/C(=N\NC(=O)CN1CCOCC1)C(C)(C)C	6	0.05	8	-3
N#C/C(=C\c1ccc(N2CCCC2)c([N+](=O)[O-])c1)c1nc2ccccc2[nH]1	37*	-2.8	2	0
CC(C)(C)N1C(=O)c2ccc(C(=O)NCc3ccco3)cc2C1=O	6	-0.38	0	-4
Cc1ccc(C(C(=O)NC(C)(C)C)N(Cc2ccco2)C(=O)CCC(=O)Nc2nccs2)cc1 (configuration not stated)	4	nt	-13	14
COc1ccc(/C(O)=C/c2nc3ccccc3n(-c3ccccc3)c2=O)cc1	78*	0.53	2	1
O=C(CSc1nnc(C23CC4CC(CC(C4)C2)C3)o1)Nc1ccc(N2CCOCC2)c(Cl)c1	5	-3.3*	-1	-6
CCN(CC)c1ncnc2c1ncn2Cc1c(Cl)cccc1Cl	11	-3.1*	-3	4
Cc1cc(C)c2nc(-c3ccccn3)cc(C(=O)Nc3ccc(S(=O)(=O)Nc4cc(C)on4)cc3)c2c1	5	-3*	-1	2
CCn1cc(C2=NOC(C(=O)Nc3cc(C)nn3-c3ccccc3)C2)c(C)n1 (configuration not stated)	nt	-0.19	nt	nt
COc1cc(C2CC(=O)c3cnc(N)nc3C2)cc(OC)c1OC (configuration not stated)	9	0.71	4	-4
CCCS(=O)(=O)c1c(S(=O)(=O)CCC)c2c3ccccc3ccn2c1C(N)=O	4	0.99	8	-8
Cc1ccc2[nH]c3c(c2c1)CN(C(=O)CN1CCSCC1)CC3	36*	nt	1	-2
Cc1ccccc1-c1cc(C(=O)Nc2sc(C(=O)OC(C)C)c(C)c2C#N)c2ccccc2n1	4	-3.9*	-1	-2
